ChEMBL document CHEMBL4689842, “EUbOPEN Chemogenomics Library wave 1” (2021)
Where “and” joins values, the source holds several entries; their conditions need not be identical. Equal values may be shown once.

Test system: Fibroblast
Assay: Multiplex assay against human fibroblast
Format: toxicity, cell-based
Method in brief: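 Live cells were stained at seeding with Hoechst33342, BioTracker Green Microtubule Cytoskeleton Dye, MitoTracker Red and Annexin V Alexa Fluor 680. Following compound addition, they were imaged on a CQ1 microscope at 37°C and 5% CO2 and gated by CellPathfinder machine learning into Hoechst high-intensity objects or normal cells, with normal cells split into healthy, pyknosed or fragmented nuclei and pyknosed cells into mitotic or apoptotic. Tubulin, mitochondrial-mass and membrane-permeability phenotypes are per cents of healthy-nucleus cells.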

[1] = 12 h, 1 µM, compound concentration 1 uM, replicate 1
[2] = 12 h, 1 µM, compound concentration 1 uM, replicate 2
[3] = 12 h, 10 µM, compound concentration 10 uM, replicate 1
[4] = 12 h, 10 µM, compound concentration 10 uM, replicate 2
[5] = 24 h, 1 µM, compound concentration 1 uM, replicate 1
[6] = 24 h, 1 µM, compound concentration 1 uM, replicate 2
[7] = 24 h, 10 µM, compound concentration 10 uM, replicate 1
[8] = 24 h, 10 µM, compound concentration 10 uM, replicate 2
[9] = 48 h, 10 µM, compound concentration 10 uM, replicate 1
[10] = 48 h, 10 µM, compound concentration 10 uM, replicate 2

CCN(CC)CCCCNc1ncc2cc(-c3cc(OC)cc(OC)c3)c(NC(=O)NC(C)(C)C)nc2n1 [PD-173074]
Population Apoptotic (%) [1]: 61% | Population Fragmented Nuclei (%) [1]: 20% | Population Hoechst High Intensity Objects (%) [1]: 70% | Population Membrane Permeable-Phenotype (%) [1]: 2% | Population Mitotic Cells (%) [1]: 38% | Population Normal (%) [1]: 29% | Population Pyknosed Nuclei (%) [1]: 63% | Population Tubulin-Different-Phenotype (%) [1]: 8% | Total Cell Count [1]: 749 | Population Apoptotic (%) [2]: 67% | Population Fragmented Nuclei (%) [2]: 46% | Population Healthy Nuclei (%) [2]: 15% | Population Hoechst High Intensity Objects (%) [2]: 72% | Population Membrane Permeable-Phenotype (%) [2]: 13% | Population Mitochondria Different-Phenotype (%) [2]: 0% | Population Mitotic Cells (%) [2]: 32% | Population Normal (%) [2]: 27% | Population Pyknosed Nuclei (%) [2]: 38% | Population Tubulin-Different-Phenotype (%) [2]: 0% | Total Cell Count [2]: 352 | Population Apoptotic (%) [3]: 60% | Population Fragmented Nuclei (%) [3]: 44% | Population Healthy Nuclei (%) [3]: 34% | Population Hoechst High Intensity Objects (%) [3]: 57% | Population Membrane Permeable-Phenotype (%) [3]: 0% | Population Mitotic Cells (%) [3]: 39% | Population Normal (%) [3]: 42% | Population Pyknosed Nuclei (%) [3]: 20% | Population Tubulin-Different-Phenotype (%) [3]: 6% | Total Cell Count [3]: 786 | Population Apoptotic (%) [4]: 66% | Population Fragmented Nuclei (%) [4]: 54% | Population Healthy Nuclei (%) [4]: 32% | Population Hoechst High Intensity Objects (%) [4]: 61% | Population Membrane Permeable-Phenotype (%) [4]: 16% | Population Mitochondria Different-Phenotype (%) [4]: 4% | Population Mitotic Cells (%) [4]: 33% | Population Normal (%) [4]: 38% | Population Pyknosed Nuclei (%) [4]: 12% | Population Tubulin-Different-Phenotype (%) [4]: 8% | Total Cell Count [4]: 189 | Population Apoptotic (%) [5]: 59% | Population Fragmented Nuclei (%) [5]: 32% | Population Healthy Nuclei (%) [5]: 13% | Population Hoechst High Intensity Objects (%) [5]: 74% | Population Membrane Permeable-Phenotype (%) [5]: 0% | Population Mitotic Cells (%) [5]: 40% | Population Normal (%) [5]: 25% | Population Pyknosed Nuclei (%) [5]: 53% | Population Tubulin-Different-Phenotype (%) [5]: 9% | Total Cell Count [5]: 594 | Population Apoptotic (%) [6]: 62% | Population Fragmented Nuclei (%) [6]: 44% | Population Healthy Nuclei (%) [6]: 12% | Population Hoechst High Intensity Objects (%) [6]: 72% | Population Membrane Permeable-Phenotype (%) [6]: 16% | Population Mitochondria Different-Phenotype (%) [6]: 0% | Population Mitotic Cells (%) [6]: 37% | Population Normal (%) [6]: 27% | Population Pyknosed Nuclei (%) [6]: 43% | Population Tubulin-Different-Phenotype (%) [6]: 0% | Total Cell Count [6]: 339 | Population Apoptotic (%) [7]: 51% | Population Fragmented Nuclei (%) [7]: 42% | Population Healthy Nuclei (%) [7]: 39% | Population Membrane Permeable-Phenotype (%) [7]: 2% | Population Mitochondria Different-Phenotype (%) [7]: 0% | Population Mitotic Cells (%) [7]: 48% | Population Pyknosed Nuclei (%) [7]: 18% | Population Tubulin-Different-Phenotype (%) [7]: 5% | Total Cell Count [7]: 734 | Population Apoptotic (%) [8]: 60% | Population Fragmented Nuclei (%) [8]: 58% | Population Healthy Nuclei (%) [8]: 28% | Population Hoechst High Intensity Objects (%) [8]: 58% | Population Membrane Permeable-Phenotype (%) [8]: 28% | Population Mitochondria Different-Phenotype (%) [8]: 14% | Population Mitotic Cells (%) [8]: 40% | Population Normal (%) [8]: 41% | Population Pyknosed Nuclei (%) [8]: 13% | Population Tubulin-Different-Phenotype (%) [8]: 19% | Total Cell Count [8]: 177

CCn1c(=O)c(-c2ccc(Cl)cc2Cl)cc2cnc(Nc3ccc(N4CCNCC4)c(F)c3)nc21
Population Apoptotic (%) [3]: 33% and 53% and 60% | Population Fragmented Nuclei (%) [3]: 33% and 37% and 26% | Population Healthy Nuclei (%) [3]: 39% and 46% and 56% | Population Hoechst High Intensity Objects (%) [3]: 69% and 59% and 37% | Population Mitochondria Different-Phenotype (%) [3]: 11% and 6% and 5% | Population Mitotic Cells (%) [3]: 66% and 46% and 39% | Population Normal (%) [3]: 30% and 41% and 62% | Population Pyknosed Nuclei (%) [3]: 27% and 16% | Population Fragmented Nuclei (%) [4]: 44% and 57% and 61% | Population Healthy Nuclei (%) [4]: 18% and 35% and 19% | Population Hoechst High Intensity Objects (%) [4]: 50% and 51% and 70% | Population Normal (%) [4]: 50% and 48% and 29% | Total Cell Count [4]: 206 and 112 and 242 | Population Apoptotic (%) [7]: 47% and 66% and 63% | Population Fragmented Nuclei (%) [7]: 40% and 37% and 23% | Population Healthy Nuclei (%) [7]: 32% and 38% and 58% | Population Hoechst High Intensity Objects (%) [7]: 72% and 65% and 42% | Population Mitochondria Different-Phenotype (%) [7]: 14% and 20% and 7% | Population Mitotic Cells (%) [7]: 52% and 33% and 36% | Population Normal (%) [7]: 27% and 34% and 57% | Population Pyknosed Nuclei (%) [7]: 24% and 17% | Population Tubulin-Different-Phenotype (%) [7]: 33% and 32% | Total Cell Count [7]: 236 and 703 and 456 | Population Apoptotic (%) [8]: 100% and 71% and 73% | Population Fragmented Nuclei (%) [8]: 41% and 62% and 53% | Population Healthy Nuclei (%) [8]: 31% and 23% and 24% | Population Hoechst High Intensity Objects (%) [8]: 44% and 54% and 74% | Population Normal (%) [8]: 55% and 45% and 25% | Population Pyknosed Nuclei (%) [8]: 26% and 13% and 22% | Total Cell Count [8]: 225 and 111 and 256 | Population Apoptotic (%) [9]: 35% | Population Fragmented Nuclei (%) [9]: 36% | Population Healthy Nuclei (%) [9]: 46% | Population Hoechst High Intensity Objects (%) [9]: 67% | Population Membrane Permeable-Phenotype (%) [9]: 30% | Population Mitochondria Different-Phenotype (%) [9]: 15% | Population Mitotic Cells (%) [9]: 64% | Population Normal (%) [9]: 32% | Population Pyknosed Nuclei (%) [9]: 16% | Population Tubulin-Different-Phenotype (%) [9]: 15% | Total Cell Count [9]: 255 | Population Apoptotic (%) [10]: 71% | Population Fragmented Nuclei (%) [10]: 60% | Population Healthy Nuclei (%) [10]: 31% | Population Hoechst High Intensity Objects (%) [10]: 76% | Population Membrane Permeable-Phenotype (%) [10]: 65% | Population Mitochondria Different-Phenotype (%) [10]: 7% | Population Mitotic Cells (%) [10]: 28% | Population Normal (%) [10]: 23% | Population Pyknosed Nuclei (%) [10]: 8% | Total Cell Count [10]: 348
